Experimental findings from the EternaBench riboswitch data are described below.

The test system of this series is MS2 coat protein. Put plainly: apparent Kd, MS2 coat protein; higher = weaker binding; RNA-MaP array; FMN 200 µM where present. In short, it runs like this: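 The apparent Kd comes from binding curves fitted cluster by cluster, filtered, and summarised as a median. Those curves followed SNAP-549-labelled MS2 coat protein from 0.7 or 1.5 nM, doubling to 3 µM, on Illumina sequencing-chip clusters where stalled E. coli RNA polymerase had transcribed the designs, without and then with constant ligand. The buffer was 100 mM Tris-HCl pH 7.5, 80 mM KCl, 4 mM MgCl2, BSA, DTT, yeast tRNA and Tween-20, and green signal was normalised to red-channel RNA signal and control-cluster median Fmax.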

Setting [1] is: designed as: ON switch for flavin mononucleotide, no ligand.
Where [2] appears, read: ligand present: flavin mononucleotide, designed as: ON switch for flavin mononucleotide.
Setting [3] is: designed as: OFF switch for flavin mononucleotide, no ligand.
Where [4] appears, read: ligand present: flavin mononucleotide, designed as: OFF switch for flavin mononucleotide.

Turning to “GCACGAGACUAAGGAUAUGAUGUACCUAUAUGUGACAUGAGGAUCACCCAUGUGGUAAGUAUGAUUCAGAAGGUAGAGACGUGC”, the “apparent Kd” value was determined as 28.2 nM under setting [1] and 20.6 nM under setting [2]. For the sequence “GCACAUGGCAUAGGAUAUAGAACUAUACUUUAUAUAGGUAGUUACACUUAACUAGAAGGAUGAUACAUGAGGAUCACCCAUGUA”, the “apparent Kd” value worked out at 16.8 nM under setting [1] and 14.5 nM under setting [2]. As to “CAGGUAGCUACAGGAUAUACACGUCUGGAUAAACCAGACGAAUAACCCACAUGAGGAUCACCCAUGUAGAAGGGUAGCUGCCUG”, the “apparent Kd” value runs as follows: under setting [3], 15.4 nM; under setting [4], 21.3 nM.

In the case of “GGACGGUUCGUCAGGAUAUGCUCUACCUCGGUAGAGCAGAAGGGACAUGAGGAUCACCCAUGUGAGAACUGUUC”, the “apparent Kd” value came to 18.4 nM under setting [3] and 17.3 nM under setting [4].

As to “UUAUAUAGAGUGAGGAUAUGCUGGUCCUUGGAUCAGCAGAAGGCACAUGAGGAUCACCCAUGUAAUAUAAUAUU”, the “apparent Kd” value reads like this: under setting [3], 22.4 nM; under setting [4], 42 nM. On the same counts, the results for “AAAAAGUGAGGAUAUACGAGGAGAAACAACAAACAAACAAAACAUGAGGAUCACCCAUGUAGAAGGCACAAAAA” are 21.1 nM and 26.2 nM.

With “GUAGAGUCAGGAUAUACGAGAUCGAUAGAUCAAAGAUCCUUACAUGAGGAUCACCCAUGUAGAAGGGACUCUAC”, the “apparent Kd” value under setting [3] came out at 37.4 nM and the “apparent Kd” value under setting [4] was found to be 677 nM. Taken in the same sequence, the figures for “UUUUCGGCAGGAUAUACAUGAGGAUCACCCAUGUAAAUUUUUCGUUUAACUUGAAUGUGUAGAAGGGCCAUUUU” were 23.3 nM and 23.6 nM. On the same counts, the results for “UCGGCGCGAGGAUAUGCGGCUGGUGCUUCGGGCUCUGGCGUACAUGAGGAUCACCCAUGUAGAAGGCGCGCCGC” are 13.1 nM and 14.3 nM. In the case of “GAUUCACAUGAGGAUCACCCAUGUGAGGAUAUAGUGCAGGAGGUGGAUGCCCGCCUCUCUAGAAGGCACACGGG”, the “apparent Kd” value reads like this: under setting [3], 21.9 nM; under setting [4], 24.5 nM. Turning to “CCUACCUUCACAGGAUAUGCUAUCCUUUGGGUAGCAGAAGGGUGAUAACAUGAGGAUCACCCAUGUGGUAGGCCCGGUGACGGG”, the “apparent Kd” value under setting [1] amounted to 1300 nM and the “apparent Kd” value under setting [2] came to 105 nM.

“GUCACGAAUGUAGGAUAUCGAGUGGAUAACACUCGAGAAGGACAUGAGGAUCACCCAUGUAAAAUGAAAGAUAAUAAACGUGAC”: the “apparent Kd” value reads like this: under setting [3], 17.6 nM; under setting [4], 50.5 nM. In the case of “GGACAUGUCGUUUACAUGAGGAUCACCCAUGUCGAUGGACAUGAGGAUAUCGAUCCGAAUCGGAUCGAGAAGGCAUGCAUGUCC”, the “apparent Kd” value was 41.8 nM under setting [1] and 18.6 nM under setting [2]. On to “AUGAGGUCAGGAUAUGCAUGGCGGGACUUGCGUCGUGGCGUGCAGAAGGGACAUGAGGAUCACCCAUGUGGAGA”, for which the “apparent Kd” value turned out to be 104 nM under setting [3] and 325 nM under setting [4].

As to “GGAAAUCAUGUAGGAUAUGCAUGGCGAAGCUACGCAGAAGGACAUGAGGAUCACCCAUGUUAUAGCGUCCGAGAAGGGAUGCAA”, the “apparent Kd” value came out at 40 nM under setting [3] and 218 nM under setting [4]. With “GGAGAGGACAGAGGAUAUACGUGCUAGAGAUACUAGCAAAAUUUCCUCACAUGAGGAUCACCCAUGUAGAAGGCUGUCCUAUCG”, the “apparent Kd” value was found to be 16.6 nM under setting [3] and 309 nM under setting [4]. Turning to “AUUUAUUUACAGAAGGAGUAUGAUAAUGUUUUACUAGGAUAUGUAUACAUGAGGAUCACCCAUGUUAUUAUAGGUUUUUUAUGU”, the “apparent Kd” value reads like this: under setting [3], 10.3 nM; under setting [4], 7.08 nM.

With “AUACAUGAGGAUCACCCAUGUUACAUGGCCUUGAUAGAUUGUAGAAGGAUGUUAUUAUUAAUUUCAUAGGAUAUACUAUUUAGU”, the “apparent Kd” value came to 106 nM under setting [3] and 83.9 nM under setting [4]. On the same counts, the results for “GUCAGCUCGUGAGGAUAUACAACACUGAUUCGGCAGUGUAUUAAGAUCACAUGAGGAUCACCCAUGUAGAAGGCACGAGCUGAU” are 17.2 nM and 275 nM. As to “ACAGAGCUUGACAUGAGGAUCACCCAUGUUAGAUUGUUAUGUCAGGAUAUUGUCUAGCAACUAGACAAGAAGGGAUGCUCUGUG”, the “apparent Kd” value by setting is: under setting [1], 364 nM; under setting [2], 56 nM. In the case of “CGAGUGUAAGGAUAUUCGGCGCCAGGGAACAACCUAGCGUAGAAGAAGGUACAUGAGGAUCACCCAUGUGGUUA”, the “apparent Kd” value under setting [3] is 269 nM and the “apparent Kd” value under setting [4] turned out to be 22.4 nM. Taken in the same sequence, the figures for “GUCAGCUCGUGAGGAUAUACAUGUGCUGGAUACAGCACUAUUAAGUUCACAUGAGGAUCACCCAUGUAGAAGGCACGAGCUGAU” were 15.8 nM and 20.4 nM.

For the sequence “CGUCGCUGUCGAGAGGAUAUGCGGUGAUGGACAUGAGGAUCACCCAUGUUAGCGAUAGUAUCACGGUAGAAGGCUCUUACGACUG”, the “apparent Kd” value is, setting by setting: under setting [1], 32.9 nM; under setting [2], 25.3 nM. On the same counts, the results for “CGUAUCGUAAGAGGAUAUAUGAGUCCUACAUGAGGAUCACCCAUGUAGGUGAUCUAACGAGAUUAGUAGAAGGCUUACGAUACG” are 14.3 nM and 7.96 nM. For the sequence “UUAGUAUUGCAAGGAUAUGUUUAUGAUAUUUUUCCUCUUACAUGAGGAUCACCCAUGUUUAACUUACAGAAGGUGCUAUGAUUU”, the “apparent Kd” value under setting [3] is 575 nM and the “apparent Kd” value under setting [4] is 1030 nM. Consider “CUCCUACAUGAGGAUCACCCAUGUCAGGAUAUCUCAGUGGCACCUAAAUUCGCCACCCAGAGAAGGGACGUGCA”, for which the “apparent Kd” value reads like this: under setting [3], 13.9 nM; under setting [4], 16.6 nM. As to “CAUUGGUAAGGAUAUGAAUCGAUCUCAGAAAUGAGAUCGAUUCAGAAGGUACAUGAGGAUCACCCAUGUUGAUG”, the “apparent Kd” value under setting [3] came out at 27.8 nM and the “apparent Kd” value under setting [4] turned out to be 72.9 nM. On the same counts, the results for “CUUUUGUGAGGAUAUUAGUAGUAAAUAAAUAAAAUUACUACUGAGAAGGCACAUGAGGAUCACCCAUGUUCCUC” are 33.7 nM and 317 nM. With “UUAAUAAUACAAGGAUAUCUAUUGUUCUUUCGACAUACAUGAGGAUCACCCAUGUUAAUAUAUAUAGAGAAGGUGUAUUUUCAG”, the “apparent Kd” value is, setting by setting: under setting [1], 28 nM; under setting [2], 24.5 nM. On the same counts, the results for “UGGUACUAGGGAGGAUAUGGGAAGAUACAUGAGGAUCACCCAUGUUUAAGAAUGCCGAAAGGCAACUAGAAGGCCCUAGUACCU” are 430 nM and 19.9 nM. Taken in the same sequence, the figures for “GUACAUACAAAGUUACAUGAGGAUCACCCAUGUUUAUUGGGAAGAAGGGUAACAUUAUUAAAUAUAUAGGAUAUUUCACAAUUG” were 546 nM and 283 nM. On the same counts, the results for “GUAGCUACUUUUAUACAUGAGGAUCACCCAUGUUACUUGGGUAAGGAUAUUGAUGUUAUGAUUAUCAAGAAGGUACUAUGCUAC” are 136 nM and 30 nM. Regarding “UUUAUACAUGAGGAUCACCCAUGUGAGGAUAUGCUUUAUUAUUAUUAUUAUUAUUAUUGCAGAAGGCACGUUAU”, the “apparent Kd” value is, setting by setting: under setting [3], 39.3 nM; under setting [4], 54.8 nM. On the same counts, the results for “UUUUUAUUUGCAGGAUAUUGUAUUUUAUUACAUCAAGAAGGGCAUUACAUGAGGAUCACCCAUGUCAUCCUAUGGUUAACUAGU” are 9.62 nM and 9.77 nM. Take “CAAACAACACAGAAGGCCACGAAGUCCAUGGGUGGAGGAUAUGUGUUAGCUCUGACAUGAGGAUCACCCAUGUCUACGUGAGCU”: the “apparent Kd” value under setting [1] was 5.5 nM and the “apparent Kd” value under setting [2] came out at 5.27 nM. Taken in the same sequence, the figures for “AAGAAAGAAACGUAGGAUAUCAAGAAUAUAACAUGAGGAUCACCCAUGUAAAUACGAAAGUAUAAUGAGAAGGAUGGAUGAUCUUC” were 102 nM and 83.4 nM.

“UCCUCACAUGAGGAUCACCCAUGUCAGGAUAUCUGCGAGCAUUGGCCAAGGCCGCUCAGGAGAAGGGACGUCAA”: the “apparent Kd” value runs as follows: under setting [3], 17.1 nM; under setting [4], 27.4 nM. On the same counts, the results for “AGAUGACAAUGUCAUCUUCAACGGACAUGAGGAUCACCCAUGUAGGAUAUGCUACUCAAAGAGUAGCAGAAGGACAUGUGUCUU” are 23.1 nM and 85.2 nM. Consider “UUGGACGUCGUAGGAGAUGUAGGAUAUUCCUACAUGAGGAUCACCCAUGUUGACAUGGAAGAAGGACAGAAGGACGAUGUCCAU”, for which the “apparent Kd” value is, setting by setting: under setting [1], 294 nM; under setting [2], 8.27 nM. On to “AAAAUAAGAACAGGAUAUGUGGGUUCGAAGAGUAAAGCUCUCCACAUGAGGAUCACCCAUGUGCCACAGAAGGGUUCGGGUGAU”, for which the “apparent Kd” value runs as follows: under setting [1], 58 nM; under setting [2], 11.8 nM. For “GCGGUGAUCCUAGCUCACAUGAGGAUCACCCAUGUGCAGUUCAAGGAUAUACGUUGCCGCUCCGCGUAGAAGGUGAACUCGCUA”, the “apparent Kd” value is, setting by setting: under setting [3], 43 nM; under setting [4], 44.1 nM. “GUAAGAAAUACAGGAUAUGUUAGUUUUAAGUGUAUUGGUUAUUACUUAAUUACAGAAGGGUAUUACAUGAGGAUCACCCAUGUA”: the “apparent Kd” value reads like this: under setting [1], 14.8 nM; under setting [2], 9.06 nM. In the case of “CCACCUCCUGAGGAUAUUGCAUCACCCGACUGAUAAGAAGGCAGAACAUGAGGAUCACCCAUGUGGGUACUCCC”, the “apparent Kd” value amounted to 82.5 nM under setting [3] and 77.2 nM under setting [4]. With “UUAGCAUACCGAGGAUAUUCAUAUAAUAAAUAAACAUGAGGAUCACCCAUGUGGCGAAAGCCUAGGGAGAAGGCGGAAUGCUAU”, the “apparent Kd” value under setting [1] came out at 197 nM and the “apparent Kd” value under setting [2] was 24.6 nM. For “CCUCUACAUGAGGAUCACCCAUGUGAGGAUAUCUCGGAGCAGCCACUUAAAGCACUCCAGAGAAGGCACGUGUA”, the “apparent Kd” value is 15.3 nM under setting [3] and 22.8 nM under setting [4].

Turning to “GGAUGACAAAGUCAUCCUAUUCGAACAUGAGGAUCACCCAUGUAGGAUAUGCUAGUCAAAGACUAGCAGAAGGACAUGUGCCUU”, the “apparent Kd” value worked out at 36.4 nM under setting [3] and 164 nM under setting [4]. As for “AGCACGAAAGUGCAACGAUGUACGAGAAGGACAUGAGGAUCACCCAUGUUGCUGUAACUGCUUAUGUAGGAUAUCGUACAUCGA”, the “apparent Kd” value under setting [4] came out at 7.01 nM.

Regarding “UUUAGUUGCGGGCAGGAUAUGUAUUAAAAUACAUGAGGAUCACCCAUGUGUGGGUAUAACACCCAACAGAAGGGCCAAUCGCGAC”, the “apparent Kd” value runs as follows: under setting [1], 132 nM; under setting [2], 18.3 nM.

The apparent Kd is the concentration giving half-maximal binding under the conditions of the assay.
